Bioassay records as filed in PubChem.
PolyA inhibitor: yeast polyadenylation inhibition; actives 0.02% (n = 300,000); activity score, % at 12 µM; S. cerevisiae SKY197-pL101 polyadenylation reporter, beta-gal luminescence; efflux-impaired pdr1/pdr3 knockout yeast; score 100 = 6 SD above DMSO;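 active = lowest replicate activity score at least 50, where 100 means six control SD above control mean; inconclusive = lowest score under 50 but half or more replicates reach 50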;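 also: yeast exposed to compound for 9 h at 30 °C; higher score means more reporter readthrough which indicates perturbed polyadenylation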
Calb FLC: affects C. albicans growth with fluconazole; C. albicans CaCi-2 (fluconazole-resistant clinical isolate) + fluconazole, Alamar Blue growth, 48 h; growth inhibition, % (test concentration not listed); actives 0.57% (n = 300,000);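 active = growth inhibition above about 58% in most replicates, limit read from the data, passing the limit was not always enough; inconclusive = exactly half the replicates above a set limit; inactive = most replicates below a set limit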;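 also: all wells also contain fluconazole at 8 µg/ml as a sub-toxic cotreatment; 0% = median of DMSO wells and 100% = median of geldanamycin control wells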
NLRP3 yeast inh: inhibitors of NALP3 inflammasome in yeast; Yeast reconstituted NLRP3/ASC/caspase-1, beta-gal luminescence, 24 h; inhibition, % at 10 µM; actives 0.39% (n = 330,000); AID 2825;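 active = inhibition of 50% or more; inactive = inhibition below 50%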;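 also: plate controls were induced DMSO wells for no effect and uninduced yeast grown without galactose for full effect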
Lmaj promast: inhibitors of Leishmania major promastigote growth; Leishmania major promastigotes, resazurin fluorescence viability; inhibition, % at 10 µM; actives 9% (n = 200,000); AID 1063; in the data active = inhibition above about 50%;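 also: promastigotes grown with compound for 44 hours at 28 °C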
T cruzi inh: T. cruzi replication inhibition | T. cruzi beta-gal in NIH3T3, luminescence, 90 h | inhibition, % (no concentration beside the values) | actives 1.4% (n = 300,000);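 active = mean inhibition across valid replicates above about 55%, limit read from the data; inconclusive = mean below that limit but half or more replicates reach it; inactive = mean below it, under half of replicates reach it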;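 also: signal also drops with host cell toxicity which is not excluded here; 0% = plate median of DMSO wells and 100% = zero luminescence signal; higher percent means less beta-gal luminescence so fewer parasites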
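Incubation – ≥90 h infection period, 3 h prior cell attachment · System – NIH/3T3 fibroblasts plus reporter T. cruzi · Doses – compound pinned at 50 nL/well, DMSO · Read-out basis – percent inhibition of parasite-derived β-gal signal · Signal – luminescent β-galactosidase signal after 60 min lysis · Also added – 5000 T. cruzi trypomastigotes/well · Medium – Low-serum DMEM with 2% FBS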
NALP1 yeast inh: inhibitors of NALP1 inflammasome in yeast; S. cerevisiae NALP1/ASC/caspase-1 growth, X-gal OD620, 72 h; inhibition, % at 10 µM; actives 0.61% (n = 280,000); AID 2071; in the data active = inhibition mostly above about 24%, no sharp cut-off; inactive = mostly below about 32%
* = called active by the depositor; ? = inconclusive; · = not tested or not shown. The entries come from a sample that favours hits as a whole.

SMILES	PolyA inhibitor	Calb FLC	NLRP3 yeast inh	Lmaj promast	T cruzi inh	NALP1 yeast inh
CCOc1cc(CNCCc2ccc(S(N)(=O)=O)cc2)ccc1OCc1ccc(Cl)cc1	12.1	7.6	-4.2	100.5*	43.0	14.0
CC(=O)c1ccccc1C(=O)NCc1cccnc1	4.3	-3.4	9.9	-6.7	6.3	20.6
CC(=O)Nc1ccc(S(=O)(=O)NCCC(=O)Nc2ccc(C)cn2)cc1	2.1	-17.8	2.7	·	-6.2	11.2
CC(=O)NNC(=S)NC(=O)c1cccc([N+](=O)[O-])c1	5.9	18.3	12.5	67.6*	-28.1	2.1
Oc1cccc(C(Nc2nccs2)c2ccc3cccnc3c2O)c1 (stereo not given)	-2.0	102.8*	19.7	100.2*	91.6*	1.8
CCN(CC)Cc1c(O)ccc2c1O/C(=C\C=C\c1ccccc1)C2=O	0.5	14.6	23.5	·	60.4*	·
CCCCOc1ccc(NC(=O)C(=O)NCCCn2ccnc2)cc1	8.4	-1.8	2.8	17.5	26.7	-14.9
Cc1ccc(NC(=O)c2cc(N3C(=O)C=CC3=O)ccc2N2CCOCC2)cc1Cl	-87.6	8.1	·	25.8	55.2*	18.3
Cc1ccc2nc(-c3ccccc3)cc(C(=O)N3CCc4ccccc4C3)c2c1	-10.7	2.3	2.5	13.0	47.5	8.6
Cc1ccc(Nc2nnc(SCC(=O)Nc3ncc(S(=O)(=O)c4ccc([N+](=O)[O-])cc4)s3)s2)cc1	0.3	-2.1	-9.3	55.1*	8.3	20.9
C=C(CC)C(=O)c1ccc(OCC(=O)O)c(Cl)c1Cl	-14.8	·	11.7	10.6	-25.2	78.2*
CC(=O)N1CCN(C(=S)NC(=O)c2ccc(S(=O)(=O)N3CCOCC3)cc2)CC1	-3.9	5.1	7.7	-2.1	-5.8	5.2
COc1cc(CN2CCCCC2)ccc1OCc1ccccc1	-8.9	0.9	15.6	·	82.1*	24.9
CC(C)CCN1CCN(Cc2nc3c(s2)CCCC3)CC1CCO (stereo not given)	-0.5	-16.4	14.9	74.9*	37.9	2.7
CCOC(=O)C1CCCN(C(=S)NC(=O)c2cc(Br)ccc2Cl)C1 (stereo not given)	·	·	20.2	·	·	·
CCCCNC(=S)N1CCn2cccc2C1c1ccc(F)cc1 (stereo not given)	-16.7	-10.1	1.0	51.9*	10.3	1.0
Cc1ccc(/C(C#N)=C\c2ccc(N3CCOCC3)o2)cc1	-20.0	12.4	41.6	9.3	57.8*	40.2
Cc1cc(C)c2nc(C)cc(Nc3ccc(C(=O)N(C)C)cc3)c2c1	14.9	-2.2	-5.1	·	21.5	1.0
CN1/C(=N\O)c2cccc3cccc1c23	6.3	5.2	6.4	9.2	-29.0	16.5
Cc1cccc2cc(CN(Cc3nnnn3C3CCCCC3)C3CCCC3)c3nnnn3c12	-63.8	-4.4	3.4	50.2*	51.4	-2.9
Cc1ccc2nc(-c3cccc(NS(C)(=O)=O)c3)cc(-c3ccccc3)c2c1	13.4	-0.8	2.5	19.9	19.0	13.1
O=C(/C=C/c1cccnc1)c1ccc(NC(=O)c2cccc(Br)c2)cc1	5.6	0.3	8.3	99.1*	38.1	19.9
CN1CCN(c2cc(N3CCc4ccccc4C3)c(F)cc2[N+](=O)[O-])CC1	-11.8	28.2	14.5	75.6*	17.2	19.8
COc1ccc(/C=C/C(=O)c2ccccc2)cc1COc1ccc(F)cc1	6.7	-5.2	7.8	60.3*	3.2	9.5
CC(=O)c1ccc(COC(=O)c2cc3ccccc3oc2=O)cc1	-17.3	6.4	23.6	·	-15.2	12.8
SMILES	PolyA inhibitor	Calb FLC	NLRP3 yeast inh	Lmaj promast	T cruzi inh	NALP1 yeast inh
CCCC(C(=O)NC1CCCC1)N(Cc1ccc2c(c1)OCO2)C(=O)c1snc(C(N)=O)c1N (stereo not given)	0.6	22.5	19.3	53.6*	15.1	27.1
COc1ccccc1-c1c(C)nn2c(N3CCOCC3)cc(C)nc12	-22.6	-8.5	-1.4	·	-1.4	16.7
Cc1nc2ccccc2c(=O)n1-c1cccc(NC(=O)c2cccs2)c1	-2.0	-0.5	-18.1	·	2.0	·
COc1ccc(C2N(c3ccc(Cl)cc3)N=C(C(C)=O)N(C)N2C(C)=O)cc1 (stereo not given)	-14.3	-2.4	-2.3	57.5*	25.3	30.0
CC(=O)Nc1ccc(Nc2cc(C)nc3c(-c4ccc(Cl)cc4)c(C)nn23)cc1	-68.6	3.7	11.1	93.3*	46.5	37.3
O=C(Nc1ccc(Cl)c(Cl)c1)N1CCC(N2CCCCC2)CC1	21.2	3.8	14.1	91.0*	10.4	13.0
CN(C)c1ccc(CNc2ncnc3sccc23)cc1	-9.4	84.9*	11.8	·	36.0	9.6
COc1ccc(-c2csc(-c3cccnc3)n2)cc1C	-16.6	10.7	-36.7	79.8*	15.6	1.2
COc1ccc(OC)c(-n2cnc3cc(C(=O)NCCCN4CCOCC4)ccc32)c1	13.7	-9.5	4.9	-3.5	-14.8	23.0*
CC1(C)C2CC=C(/C=N/NC(=O)c3ccccc3O)C1C2 (stereo not given)	0.2	?	27.0	6.8	8.8	40.0
CCOc1ccc(CN2CCC(C(=O)N3CCN(c4ccccc4F)CC3)CC2)cc1OC	5.8	22.3	6.2	-5.0	69.2*	-0.9
CCOCC(O)CNc1ccccc1 (stereo not given)	13.7	-1.0	10.1	16.1	-11.5	-1.9
COc1ccc(/C=C/C(=O)c2ccc(OC)cc2OC)cc1	2.1	7.5	28.6	25.8	-9.5	-2.2
COc1ccc(NC(=O)C23CC4CC(C2)CC(n2cnc(Br)n2)(C4)C3)cc1OC	-3.8	-0.5	-5.6	-3.0	5.6	23.9
Cc1ccc(NS(=O)(=O)c2cc(C(=O)NCc3ccccn3)ccc2Cl)cc1C	12.0	-17.2	6.9	7.2	15.5	8.6
Cc1cccc(NC(=S)NCC(C)CSc2ccc(Cl)cc2)c1 (stereo not given)	-0.4	19.1	13.2	86.3*	16.7	17.7
Cc1ccsc1CN(C)CC(=O)Nc1cccc(S(=O)(=O)N(C)c2ccccc2)c1	·	·	15.2	·	·	·
CCCC(=O)Nc1ccc(C(=O)N/N=C/c2ccc([N+](=O)[O-])o2)cc1	-5.3	4.7	12.1	98.8*	49.0	19.2
Cc1nn(-c2ccccc2)c(Cl)c1/C=N/O	-15.1	0.4	29.5	-7.5	-17.1	34.9
Cn1c(Oc2ccc(F)cc2)c(C=O)c2ccccc21	-7.0	23.0	-30.2	1.1	-0.2	23.7
